Experimental data from ChEMBL document CHEMBL2202972, “Synthesis and biological evaluation of 2-substituted-4-(3',4',5'-trimethoxyphenyl)-5-aryl thiazoles as anticancer agents” (Bioorg Med Chem, 2012).
pIC50: −log10 of the molar value.

Columns and labels:
Bos taurus = organism: Bos taurus; experiment: Displacement of [3H]colchicine from tubulin in bovine brain at 5 uM DEAE-cellulose filter method
[1] = Inhibition of bovine brain tubulin polymerization preincubated for 15 mins by turbidimetric analysis; design: species or system Bos taurus
Outline: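 Bovine brain tubulin (10 μM) in glutamate buffer preincubated with varying compound concentrations for 15 min at 30 °C, then chilled to 0 °C. GTP 0.4 mM added and mixtures warmed to 30 °C in a spectrophotometer; assembly followed by turbidity at 350 nm.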

HT-29 = experiment: Antiproliferative activity against human HT-29 cells after 72 hrs by MTT assay; type: functional, cell-based; details: HT-29, 72 h
Jurkat = experiment: Antiproliferative activity against human Jurkat cells after 72 hrs by MTT assay; type: functional, cell-based
Outline: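 Cells seeded at 8 × 10³ per well and incubated 18 h at 37 °C, 5% CO₂, then exposed to a range of compound concentrations for 72 h at 37 °C. Jurkat and HL-60 were grown in RPMI-1640, the others in DMEM, with penicillin, streptomycin and 10% FBS. DMSO stocks (10 mM); DMSO ≤0.25% final. Viability by MTT. […] Mean ± SE of ≥3 independent experiments.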

MCF7 = experiment: Antiproliferative activity against human MCF7 cells after 72 hrs by MTT assay; type: functional, cell-based; details: MCF7, 72 h
HL-60 = experiment: Antiproliferative activity against human HL60 cells after 72 hrs by MTT assay; type: functional, cell-based; details: HL-60, 72 h
A549 = experiment: Antiproliferative activity against human A549 cells after 72 hrs by MTT assay; type: functional, cell-based; details: A549, 72 h
HeLa = experiment: Antiproliferative activity against human HeLa cells after 72 hrs by MTT assay; type: functional, cell-based
CCRF-CEM = experiment: Resistance ratio of IC50 for human vinblastine-resistant CEM/VBL100 cells overexpressing P-glycoprotein to IC50 for human CEM cells; type: functional

| SMILES | inhibition (Bos taurus) [%] | pIC50 [1] | pIC50 (HT-29) | pIC50 (Jurkat) | pIC50 (MCF7) | pIC50 (HL-60) | pIC50 (A549) | pIC50 (HeLa) | Ratio IC50 (CCRF-CEM) |
| --- | --- | --- | --- | --- | --- | --- | --- | --- | --- |
| CCOc1ccc(-c2sc(C)nc2-c2cc(OC)c(OC)c(OC)c2)cc1 | 51 | 5.92 | 6.31 | 5.76 | 7.37 | 6.60 | 5.48 | 5.73 | – |
| COc1cc(-c2nc(N(C)C)sc2-c2ccc(C(F)(F)F)cc2)cc(OC)c1OC | – | < 4.70 | < 5.00 | < 5.00 | < 5.00 | < 5.00 | < 5.00 | < 5.00 | – |
| CCOc1ccc(-c2sc(N(C)C)nc2-c2cc(OC)c(OC)c(OC)c2)cc1 | – | < 4.70 | 5.22 | 5.38 | < 5.00 | 6.52 | < 5.00 | 5.49 | – |
| CC[C@]1(O)C[C@@H]2CN(CCc3c([nH]c4ccccc34)[C@@](C(=O)OC)(c3cc4c(cc3OC)N(C)[C@H]3[C@@](O)(C(=O)OC)[C@H](OC(C)=O)[C@]5(CC)C=CCN6CC[C@]43[C@@H]65)C2)C1 [VINBLASTINE] | – | – | – | – | – | – | – | – | 256.2 |
| CNc1nc(-c2cc(OC)c(OC)c(OC)c2)c(-c2ccc(C(F)(F)F)cc2)s1 | – | – | 5.91 | 5.52 | 5.14 | 5.50 | 5.34 | 5.47 | – |

Second part, led by results:

| inhibition (Bos taurus) [%] | pIC50 [1] | pIC50 (HT-29) | pIC50 (Jurkat) | pIC50 (MCF7) | pIC50 (HL-60) | pIC50 (A549) | pIC50 (HeLa) | SMILES | Ratio IC50 (CCRF-CEM) |
| --- | --- | --- | --- | --- | --- | --- | --- | --- | --- |
| 68 | 5.92 | 6.37 | 7.72 | 8.00 | 7.74 | 6.90 | 7.16 | CNc1nc(-c2cc(OC)c(OC)c(OC)c2)c(-c2ccc(C)cc2)s1 | – |
| – | – | 6.40 | 5.15 | < 5.00 | < 5.00 | 5.37 | 5.42 | COc1cc(-c2nc(C)sc2-c2ccc(C(F)(F)F)cc2)cc(OC)c1OC | – |
| 78 | 6.02 | 7.42 | 7.29 | 7.68 | 6.84 | 6.82 | 6.89 | CNc1nc(-c2cc(OC)c(OC)c(OC)c2)c(-c2ccc3ccccc3c2)s1 | – |
